Reference: ChEMBL document CHEMBL4184106, “Discovering alkylamide derivatives of bexarotene as new therapeutic agents against triple-negative breast cancer” (Bioorg Med Chem Lett, 2018)
Activity calls are given as the source filed them. No cut-off for these calls is given here.

What was measured:
MCF7 [1] = assay: Inhibition of mammosphere formation in human MCF7 cells assessed as ratio of C-Myc to beta actin level at 5 uM by Western blot analysis (Rvb= 1); type: functional
Procedure, shortened: (§1)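 Post-treatment cell lysates were probed by Western blot for CSC markers, with β-actin as the loading control. Band densitometry was normalized to DMSO-treated samples.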

MCF7 [2] = assay: Cytotoxicity against human MCF7 cells assessed as reduction in cell viability at 5 uM by MTT assay; type: functional
MDA-MB-231 [3] = assay: Cytotoxicity against human MDA-MB-231 cells assessed as reduction in cell viability at 5 uM by MTT assay; type: functional
BT-549 [4] = assay: Cytotoxicity against human BT549 cells assessed as reduction in cell viability at 5 uM by MTT assay; type: functional
BT-549 [5] = assay: Cytotoxicity against human BT549 cells assessed as reduction in cell viability by MTT assay; type: functional, cell-based
MCF-10A [6] = assay: Cytotoxicity against human MCF10A cells assessed as reduction in cell viability by MTT assay; type: cell-based
MDA-MB-231 [7] = assay: Induction of apoptosis in human MDA-MB-231 cells assessed as ratio of cleaved caspase-3 to beta-actin level at 5 uM by western blot analysis (reference value: 1); type: functional
BT-549 [8] = assay: Induction of apoptosis in human BT549 cells assessed as ratio of cleaved caspase-3 to beta-actin level at 5 uM by western blot analysis (reference value: 1); type: functional
MCF-10A [9] = assay: Induction of apoptosis in human MCF10A cells assessed as ratio of cleaved caspase-3 to beta-actin level at 5 uM by western blot analysis (reference value: 1); type: cell-based
MCF7 [10] = assay: Induction of apoptosis in human MCF7 cells assessed as ratio of cleaved caspase-3 to beta-actin level at 5 uM by western blot analysis (reference value: 1); type: functional
MCF7 [11] = assay: Induction of apoptosis in human MCF7 cells assessed as ratio of cleaved caspase-8 to beta-actin level at 5 uM by western blot analysis (reference value: 1); type: functional
MDA-MB-231 [12] = assay: Induction of apoptosis in human MDA-MB-231 cells assessed as ratio of cleaved caspase-9 to beta-actin level at 5 uM by western blot analysis (reference value: 1); type: functional
BT-549 [13] = assay: Induction of apoptosis in human BT549 cells assessed as ratio of cleaved caspase-9 to beta-actin level at 5 uM by western blot analysis (reference value: 1); type: functional
MCF-10A [14] = assay: Induction of apoptosis in human MCF10A cells assessed as ratio of cleaved caspase-9 to beta-actin level at 5 uM by western blot analysis (reference value: 1); type: cell-based
MCF7 [15] = assay: Induction of apoptosis in human MCF7 cells assessed as ratio of cleaved caspase-9 to beta-actin level at 5 uM by western blot analysis (reference value: 1); type: functional
MDA-MB-231 [16] = assay: Induction of apoptosis in nuclear fractions of human MDA-MB-231 cells assessed as ratio of cleaved PARP to beta-actin level at 5 uM by western blot analysis (reference value: 1); type: functional
BT-549 [17] = assay: Induction of apoptosis in nuclear fractions of human BT549 cells assessed as ratio of cleaved PARP to beta-actin level at 5 uM by western blot analysis (reference value: 1); type: functional
MCF7 [18] = assay: Inhibition of colony formation in human MCF7 cells at 5 uM supplemented with fresh medium containing compound every 3 to 4 days for 7 days by crystal violet staining based adherent cell colony-forming assay; type: functional
Procedure, shortened: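 MCF-7 cells were plated for adherent colony formation and treated for 7 days. Colonies were counted at the end of treatment and normalized to untreated samples.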

MDA-MB-231 [19] = assay: Inhibition of colony formation in human MDA-MB-231 cells at 2 uM supplemented with fresh medium containing compound every 3 days for 10 days by microscopic method based soft agar colony formation assay relative to control; type: functional
MDA-MB-231 [20] = assay: Anti-migratory activity against human MDA-MB-231 cells assessed as reduction in wound closure at 2 uM up to 24 hrs by wound-healing assay; type: functional, cell-based
Procedure, shortened: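 MDA-MB-231 monolayer was scratched to make a wound gap. Cells were treated alongside a DMSO vehicle control, and migration into the gap was imaged at 24 h.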

MCF7 [21] = assay: Down regulation of c-Myc expression in human MCF7 cells at 5 uM by Western blot analysis; type: functional
Procedure, shortened: (§2)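 MCF-7 cells were treated and lysates probed by Western blot for CSC-related markers, with β-actin as loading control. Band densitometry was normalized to DMSO-treated samples.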

MCF7 [22] = assay: Down regulation of KLF4 expression in human MCF7 cells at 5 uM by Western blot analysis; type: functional; procedure, shortened: as §2
MCF7 [23] = assay: Down regulation of Nanog expression in human MCF7 cells at 5 uM by Western blot analysis; type: functional; procedure, shortened: as §2
MCF7 [24] = assay: Down regulation of Sox-2 expression in human MCF7 cells at 5 uM by Western blot analysis; type: functional; procedure, shortened: as §2
MDA-MB-231 [25] = assay: Down regulation of KLF4 expression in human MDA-MB-231 cells at 5 uM by Western blot analysis; type: functional
MCF7 [26] = assay: Inhibition of mammosphere formation in human MCF7 cells assessed as ratio of KLF4 to beta actin level at 5 uM by Western blot analysis (Rvb= 1); type: functional; procedure, shortened: as §1
MCF7 [27] = assay: Inhibition of mammosphere formation in human MCF7 cells assessed as ratio of Nanog to beta actin level at 5 uM by Western blot analysis (Rvb= 1); type: functional; procedure, shortened: as §1
MDA-MB-231 [28] = assay: Inhibition of mammosphere formation in human MDA-MB-231 cells assessed as ratio of KLF4 to beta actin level at 5 uM by Western blot analysis (Rvb= 1); type: functional; procedure, shortened: as §1
BT-549 [29] = assay: Inhibition of mammosphere formation in human BT549 cells assessed as ratio of C-Myc to beta actin level at 5 uM by Western blot analysis (Rvb= 1); type: functional
MDA-MB-231 [30] = assay: Effect on epithelial-mesenchymal transition in human MDA-MB-231 cells assessed as ratio of E-cadherin to beta-actin level at 5 uM by Western blot analysis (reference value: 1); type: functional
MDA-MB-231 [31] = assay: Effect on epithelial-mesenchymal transition in human MDA-MB-231 cells assessed as ratio of vimentin to beta-actin level at 5 uM by Western blot analysis (reference value: 1); type: functional
MDA-MB-231 [32] = assay: Effect on epithelial-mesenchymal transition in human MDA-MB-231 cells assessed as ratio of slug to beta-actin level at 5 uM by Western blot analysis (reference value: 1); type: functional
BT-549 [33] = assay: Effect on epithelial-mesenchymal transition in human BT549 cells assessed as ratio of E-cadherin to beta-actin level at 5 uM by Western blot analysis (reference value: 1); type: functional
BT-549 [34] = assay: Effect on epithelial-mesenchymal transition in human BT549 cells assessed as ratio of vimentin to beta-actin level at 5 uM by Western blot analysis (reference value: 1); type: functional
BT-549 [35] = assay: Effect on epithelial-mesenchymal transition in human BT549 cells assessed as ratio of slug to beta-actin level at 5 uM by Western blot analysis (reference value: 1); type: functional
MDA-MB-231 [36] = assay: Effect on beta-catenin translocation in cytosolic fraction of human MDA-MB-231 cells assessed as ratio of beta-catenin to beta-actin level at 5 uM by Western blot analysis (reference value: 1); type: functional
MDA-MB-231 [37] = assay: Induction of apoptosis in nuclear fractions of human MDA-MB-231 cells assessed as ratio of PARP to beta-actin level at 5 uM by western blot analysis (reference value: 1); type: functional

SMILES: C=C(c1ccc(C(=O)NCCN2CCCC2)cc1)c1cc2c(cc1C)C(C)(C)CCC2(C)C
- Ratio (MCF7 [1]): 0.8
- Activity (MCF7 [2]): 40%
- Activity (MDA-MB-231 [3]): 60%
- Activity (BT-549 [4]): 60%
- EC50 (BT-549 [5]): < 10 µM
- Activity (MCF-10A [6]): Non-Toxic
- Ratio (MDA-MB-231 [7]): 3.4
- Ratio (BT-549 [8]): 2.1
- Ratio (MCF-10A [9]): 1
- Ratio (MCF7 [10]): 1
- Ratio (MCF7 [11]): 1
- Ratio (MDA-MB-231 [12]): 1.7
- Ratio (BT-549 [13]): 2.1
- Ratio (MCF-10A [14]): 1
- Ratio (MCF7 [15]): 1.2
- Ratio (MDA-MB-231 [16]): 1.5
- Ratio (BT-549 [17]): 2.5
- inhibition (INH) (MCF7 [18]): 80%
- inhibition (INH) (MDA-MB-231 [19]): 90%
- Activity (MDA-MB-231 [20]): Active
- Activity (MCF7 [21]): 10 - 30%
- Activity (MCF7 [22]): 10 - 30%
- Activity (MCF7 [23]): 20%
- Activity (MCF7 [24]): 60%
- Activity (MDA-MB-231 [25]): 50%
- Ratio (MCF7 [26]): 0.7
- Ratio (MCF7 [27]): 0.8
- Ratio (MDA-MB-231 [28]): 0.5
- Ratio (BT-549 [29]): 0.8
- Ratio (MDA-MB-231 [30]): 6.2
- Ratio (MDA-MB-231 [31]): 0.3
- Ratio (MDA-MB-231 [32]): 1
- Ratio (BT-549 [33]): 6.3
- Ratio (BT-549 [34]): 1
- Ratio (BT-549 [35]): 0.7
- Ratio (MDA-MB-231 [36]): 2.1
- Ratio (MDA-MB-231 [37]): 0.9
